According to article PMC8179660 (Chemical Science, 2021):

Biological target: T1, p300 (Homo sapiens, UniProt Q09472)
T1 sequence (Q09472 1284-1673 limits assumed): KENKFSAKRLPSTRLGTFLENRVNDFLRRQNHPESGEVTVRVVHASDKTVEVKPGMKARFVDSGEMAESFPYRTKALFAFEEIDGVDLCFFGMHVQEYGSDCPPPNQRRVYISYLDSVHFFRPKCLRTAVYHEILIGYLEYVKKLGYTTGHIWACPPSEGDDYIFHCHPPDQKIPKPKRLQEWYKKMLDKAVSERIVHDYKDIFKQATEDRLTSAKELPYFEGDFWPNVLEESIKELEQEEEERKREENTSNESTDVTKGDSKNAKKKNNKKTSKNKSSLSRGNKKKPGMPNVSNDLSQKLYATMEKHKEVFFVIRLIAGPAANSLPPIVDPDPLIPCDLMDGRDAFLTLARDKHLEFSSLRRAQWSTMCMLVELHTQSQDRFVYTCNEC
Assay: radioactive acetyltransferase activity-based IC50 assay
Format: biochemical
Outline: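 Test compounds came from a DNA-encoded peptide macrocycle library affinity selection against p300 using a poly-His/Ni-NTA magnetic bead binding system. They were resynthesized off-DNA, without the DNA tag, and tested for p300 inhibition in a radioactive acetyltransferase activity assay to derive IC50.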

IC50: 5.2 µM
Structure (SMILES): CC(C)C[C@H]1NC(=O)[C@@H](NC(=O)CCc2cccc([N+](=O)[O-])c2)Cc2ccc(cc2)SC[C@@H](C(N)=O)NC(=O)CC2(CCCCC2)CNC1=O [Compound 33-C]
